{"data": "Published values from different studies", "target": "Ribosomal protein S6 kinase beta-1 (RPS6KB1, Homo sapiens, UniProt P23443)", "read-out": "enzyme activity", "action": "inhibitor", "note": "Each line is one published result; the experiments were not run side by side."}
{"Compound": "CC(C)(C)C(=O)c1sc(NC2CCCCC2)nc1N", "conditions": "10 µM", "remaining activity": "86%"}
{"Compound": "CC(C)(O)[C@H]1CC[C@H](Nc2ccc3ncc(-c4cccc(C(F)(F)F)c4)n3n2)CC1", "conditions": "1 µM", "remaining activity": "96.8%"}
{"Compound": "O=C(Nc1cnn(-c2csc(C(=O)NC3COC3)c2)c1)Nc1ccccc1Cl", "conditions": "5 µM", "remaining activity": "92.1%"}
{"Compound": "Cc1cnc(NC2CCOCC2)nc1-n1cnc(C(=O)NC(CN)c2cc(F)cc(Cl)c2)c1 (stereo not drawn)", "test": "radiometric", "conditions": "1 µM", "remaining activity": "71%"}
{"Compound": "O=C(Nc1cnn(-c2csc(C(=O)NC3COC3)c2)c1)Nc1c(F)cccc1Cl", "conditions": "5 µM", "remaining activity": "97.7%"}
{"Compound": "CC(C)(C)c1nc2c(s1)c1nc(N)ncc1c1ccc(NS(=O)(=O)c3c(F)cccc3F)c(F)c12", "test": "radiometric", "conditions": "1 µM", "remaining activity": "87%"}
{"Compound": "Cn1c(=O)n(-c2ccc(C(C)(C)C#N)cc2)c2c3cc(-c4cnc5ccccc5c4)ccc3ncc21", "conditions": "10 µM", "remaining activity": "109%"}
{"Compound": "Cc1ccc(C(=O)Nc2ccc(CN3CCN(C)CC3)c(C(F)(F)F)c2)cc1C#Cc1cnc2cccnn12", "conditions": "23.5 nM", "remaining activity": "68%"}
{"Compound": "Cc1[nH]c(/C=C2\\C(=O)Nc3ccc(F)cc32)c(C)c1C(=O)N[C@H]1CCN(C(=O)N(C)C)C1", "conditions": "0.1 µM", "remaining activity": "84%"}
{"Compound": "COc1cc(Nc2cnc(C#N)c(O[C@H](C)CN(C)C)n2)ncc1-c1cnn(C)c1", "test": "radiometric", "conditions": "1 µM", "remaining activity": "55%"}
{"Compound": "CCCOc1ccc(OC)c(F)c1C(=O)c1ccc(C(=O)N[C@@H]2CNC[C@H]2NC(=O)c2ccc3[nH]ncc3c2)cc1", "conditions": "10 µM", "remaining activity": "2%"}
{"Compound": "CCN(CC)CCNC(=O)c1c(C)[nH]c(/C=C2\\C(=O)Nc3ccc(F)cc32)c1C", "conditions": "0.1 µM", "remaining activity": "79%"}
